S100A4 inh HTS: blocks human S100A4 binding to myosin IIA peptide; S100A4/TAMRA-MyoIIA peptide fluorescence polarization; inhibition, % at 10.7 µM; 0.14% of 360,000 active;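 active = mean inhibition of at least 70% across replicates, with every replicate also reaching that level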
Target sequence (P26447 whole entry, looked up): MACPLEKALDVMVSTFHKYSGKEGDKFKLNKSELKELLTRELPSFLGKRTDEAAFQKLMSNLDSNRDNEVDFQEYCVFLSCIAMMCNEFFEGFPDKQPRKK
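Test system – S100A4 monomer (human) · Compound – single-point compound testing · Schedule – 5 min incubation before reading · Probe or stimulus – TAMRA-labelled myosin IIA heavy-chain peptide probe, 5 nM · Benchmarks – neutral control DMSO, positive control TFP · Medium – Calcium-containing HEPES buffer, pH 7.2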
FGF22 binding: shifts melting point of recombinant human FGF22 | Q9HCT0 | recombinant FGF22 thermal shift, SYPRO orange fluorescence; percent of sucrose octasulfate shift, DMSO zero | activity (Tm shift, normalised), % at 9.99 µM | 1.5% of 340,000 active;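 active = mean Tm shift, scaled 0 neutral to 100 positive control, at about 1.3% or above, every replicate too, limit read from the data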
Target sequence (Q9HCT0 whole entry, looked up): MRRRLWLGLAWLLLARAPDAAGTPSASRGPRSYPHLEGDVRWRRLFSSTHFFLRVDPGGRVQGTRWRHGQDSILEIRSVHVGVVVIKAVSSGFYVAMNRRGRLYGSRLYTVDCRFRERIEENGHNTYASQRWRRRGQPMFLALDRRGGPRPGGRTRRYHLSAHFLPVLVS
HIV Env fusion: HIV envelope-mediated fusion inhibition. HeLa-JRFL Env/CEM21 cell fusion, luciferase. inhibition, % at 12.3 µM. 1.1% of 360,000 active. AID 651610;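 active = mean replicate inhibition score of at least 50 and every replicate individually at or above 50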;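 note: 0% = plate neutral controls and 100% = maraviroc near 300 nM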
E-sel inducer: induces E-selectin expression in human endothelial cells | P16581 | HUVEC E-selectin immunofluorescence imaging; normalized: neutral wells 0, TNF-alpha wells 100 | activation, % at 7.58 µM | 0.37% of 260,000 active;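 active = mean E-selectin-positive cell signal at least 10% of the positive control, reached in at least 60% of replicates, without over 20% cell loss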
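material = human umbilical vein endothelial cells (HUVEC), E-selectin induction | quantity = 3,000 cells/well | medium = EGM-2 growth medium on 0.1% gelatin-coated wells | technique = immunofluorescence imaging | read-out basis = % PE-positive cells | control set = TNF-alpha positive control, DMSO neutral control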
F508del corr: CFTR F508del correction in bronchial cells; CFBE cells, YFP halide quenching; stimulated with forskolin plus potentiator P3; % fluorescence drop versus neutral controls; activity (quench increase), % at 7.58 µM; 0.36% of 350,000 active;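 active = mean added fluorescence quench of at least 8% versus neutral control, with both replicates also reaching 8%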;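 note: cells transiently co-express mutant CFTR-F508del with the halide-sensitive YFP; corrector assay measuring rescue of mutant channel to the surface after 24 h compound exposure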
Numbers without * were called inactive; ? = inconclusive; . = no result given; [ ] = remark or other dose. An excerpt weighted towards active compounds, which were near 2.7% of everything screened.

SMILES | S100A4 inh HTS | FGF22 binding | HIV Env fusion | E-sel inducer | F508del corr
COc1ccc(C2C3C=CC(C3)C2C(=O)O)cc1 (configuration not stated) | 4.2 | 43.5* | 34.7 | 0.1 | -2.7
CCc1ccc(CNCCc2c[nH]c3ccccc23)cc1 | 1.7 | -0.4 | 78.3* | . | -1.7
COC(=O)C[C@H]1CC[C@@H]2NC[C@H](O)COC[C@H]2O1 | . | 0.0 | -23.3[16.7 µM] | 0.0 | -0.2
O=C(Cc1ccccn1)N1CCCCN2[C@H](C1)[C@@H](c1ccc(-c3ccccc3)cc1)[C@@H]2CO | -6.3 | -0.2 | . | 0.7 | 3.8
C[C@H](CO)N1C[C@H](C)[C@@H](CN(C)C(=O)Oc2cccc3ccccc23)OCc2cnnn2CCCC1=O | -5.1 | 0.3 | 3.6[16.7 µM] | -0.1 | 2.1
CC(C)C[C@H]1COc2cccc(N3CCN(C)CC3)c2S(=O)(=O)N1 | -5.2 | -0.2 | -10.5 | 6.7 | 1.9
C[C@H]1O[C@@H](OC2CC[C@]3(C=O)[C@H]4CC[C@]5(C)[C@@H](C6=CC(=O)OC6)CC[C@]5(O)[C@@H]4CC[C@]3(O)C2)CC2OC(C)(C)OC21 (some centres not stated) | -3.1 | -0.1 | 81.5* | . | 8.6*
O=c1c2ccccc2nc(CN2CCCCCC2)n1-c1ccc(F)cc1 | -3.3 | . | 70.7* | . | .
Cc1cccc(C)c1NC(=O)c1cccn(Cc2ccc3c(c2)OC(F)(F)O3)c1=O | . | . | 66.6* | . | .
COC(=O)[C@@H]1[C@@H](CO)[C@@H]2Cn3c(ccc(/C=C/c4ccccc4)c3=O)[C@H]1N2C(=O)C1CCC1 | 16.0 | -0.4 | . | 0.1 | -0.5
Fc1ccc(C(OCCN2CCN(CCCc3ccccc3)CC2)c2ccc(F)cc2)cc1 | -0.4 | 0.0 | 71.2* | -0.2 | 1.2
N#Cc1cccc(-c2ccc([C@H]3[C@@H](CO)N4CCCCN(C(=O)Cc5ccncc5)C[C@@H]34)cc2)c1 | -3.4 | -0.2 | . | -0.4 | -2.6
O=C1NC2C(=CC(O)C(O)C2O)c2cc3c(c(O)c21)OCO3 (configuration not stated) | 1.1 | -0.3 | 64.5* | -0.4 | -0.7
O=C(Nc1cccc(C(F)(F)F)c1)c1cccn(Cc2ccc3c(c2)OC(F)(F)O3)c1=O | . | . | 20.5 | . | .
CN(C)C(=O)[C@@H]1[C@@H](CO)[C@@H]2Cn3c(cccc3=O)[C@H]1N2CC1CC1 | 8.3 | -0.4 | . | -0.4 | 1.6
CN(C)CC1CCCCC1OC(=O)Cc1ccc(Cl)c([N+](=O)[O-])c1 (configuration not stated) | 9.7 | -0.2 | -15.6 | 49.7* | 0.9
CCC(C)OC(=O)c1c(N)n(Cc2cccs2)c2nc3ccccc3nc12 (configuration not stated) | . | . | 61.2* | . | .
CC(C)C[C@@H]1COc2cccc(N3CCN(C)CC3)c2S(=O)(=O)N1 | 11.7 | 0.3 | -11.0 | 0.0 | 12.0*
OC(CCNCCc1c[nH]c2ccccc12)C(F)(F)Cl (configuration not stated) | -1.1 | 43.6* | 0.6 | . | -1.4
Cc1ccc(OC(F)F)c(N2C(=O)C3C4CCC(O4)C3C2=O)c1 (configuration not stated) | 6.8 | -0.1 | -8.2 | 34.7* | 3.2
CC1OC(OC2C(O)CC(OC3C(O)CC(OC4CCC5(C)C(CCC6C5CCC5(C)C(C7=CC(=O)OC7)C(O)CC65O)C4)OC3C)OC2C)CC(O)C1O (configuration not stated) | -8.8 | 0.1 | 63.4* | . | -5.3
COC(=O)C1=C(c2cc3ccccc3o2)C[C@@H]2CC[C@H]1N2C(=O)NCc1ccc(F)cc1 | -10.0 | 0.1 | -7.9 | -0.1 | 2.3
O=C(Cc1cccnc1)N1CCCCN2[C@H](CO)[C@@H](c3ccc(C#CC4(O)CCCC4)cc3)[C@H]2C1 | 45.7 | -0.6 | . | -0.1 | -1.3
Cc1ccc(N2C(=O)NC(=O)/C(=C\c3cn(CC(=O)O)c4ccccc34)C2=O)cc1 | ? | 0.0 | -36.9 | . | -9.6
C[C@@H](N)Cc1cnc[nH]1 | 0.0 | 0.0 | 1.2 | 0.2 | 11.0*
SMILES | S100A4 inh HTS | FGF22 binding | HIV Env fusion | E-sel inducer | F508del corr
CCC1CN1P(=O)(N1CCCC1)N1CC1CC (configuration not stated) | -1.2 | -0.2 | 59.4* | -0.2 | 5.1
Cc1cccc(OP(N)(N)=O)c1C | -2.9 | 43.5* | -1.0 | 2.0 | 1.8
COc1cc(CNCCc2c[nH]c3ccccc23)cc(OC)c1OC | -8.8 | 0.0 | -7.8 | 0.7 | 0.7
COc1cc(C2c3cc4c(cc3CC3COC(=O)C32)OCO4)cc(OC)c1O (configuration not stated) | -3.7 | -0.9 | -36.6 | 5.5 | 1.0
C[n+]1c(-c2ccccc2)c2cc(N)ccc2c2ccc(N)cc21 | 126.3* | -0.7 | 31.0 | 9.1 | 3.8
O=C(CN1CC(c2ccccc2)CC1=O)NCc1ccc(F)cc1 (configuration not stated) | -1.5 | 43.3* | -5.6 | 1.4 | -3.3

Compound activity as filed in PubChem BioAssay.
